Holding throughout (type): functional, cell-based
A short description of test [1]: Antiinflammatory activity in human neutrophils assessed as inhibition of FMLP/CB-induced elastase release using Meo-Suc-Ala-Ala-Pro-Val-p-nitroanilide as substrate incubated for 5 mins prior to FMLP/CB-challenge by spectrophotometry. As to conditions: Neutrophil. Summed up:
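Human neutrophils isolated by dextran sedimentation and Ficoll centrifugation before elastase release measurement.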

The test system of test [2] is PC-3. Kind of test: Antiproliferative activity against human PC3 cells after 48 hrs by SRB assay. As to conditions: PC-3, 48 h. Summed up: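 Cells seeded in RPMI 1640 with 5% fetal bovine serum at 37 °C, 5% CO2. After 24 h, two plates per line TCA-fixed as time-zero reference. Compound added, then 48 h further incubation at 37 °C. Cold TCA fixation, 0.4% w/v sulforhodamine B in 1% acetic acid for 10 min, acetic acid washes, dye solubilized in 10 mM Trizma base, absorbance 515 nm. IC50 is 50% absorbance reduction versus untreated cells.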
In general terms: In SRB staining, fixed cells bind dye roughly in proportion to their protein.

Test [3] can be described thus: Antiinflammatory activity in human neutrophils assessed as inhibition of FMLP/CB-induced superoxide-anion generation incubated for 5 mins prior to FMLP/CB-challenge measured after 10 mins by spectrophotometry. As to conditions: Neutrophil. Summed up: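 Human neutrophils isolated by dextran sedimentation and Ficoll centrifugation. Superoxide anion measured as superoxide dismutase-inhibitable reduction of ferricytochrome c.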

In brackets after ≈: the same amount, converted by molar mass.

As a reminder, the IC50 is the point on the concentration scale where inhibition reaches its midpoint. In the case of `C=C1CC[C@H]2C(C)(C)C(=O)CC[C@]2(C)[C@H]1CC/C(C)=C/C(=O)O`, the IC50 is above 10 mg/L in test [1], above 10 mg/L in test [2] and 9.31 mg/L (≈ 29.2 µM) in test [3].

`C=C1C[C@@H](O)[C@H]2C(C)(C)CCC[C@]2(C)[C@H]1CC/C(C)=C/C(=O)O`: the IC50 in test [1] and in test [3] was above 10 mg/L in each case.

As to `COc1ccc(-c2oc3cc(OC)c(OC)c(O)c3c(=O)c2OC)cc1`, the IC50 in test [1] and in test [3] was above 10 mg/L each time.

On to `C=C(C)[C@@H]1CCC2=C[C@]3(C(C)C)CC[C@]2(OO3)[C@@]1(C)CCC(=O)O` (relative stereo), for which the IC50 in test [1] is 4.66 mg/L (≈ 13.9 µM); in test [2], above 10 mg/L; in test [3] it was 3.14 mg/L (≈ 9.39 µM).

Turning to `C=C(C)[C@@H]1CCC2=C[C@](O)(C(C)C)CC[C@@]23OC(=O)CC[C@@]13C` (relative stereo), the IC50 in test [1] and in test [3] was above 10 mg/L throughout.

Turning to `CC(C)c1ccc2c(c1)CC[C@@H](C(C)(C)O)[C@]2(C)CCC(=O)O` (relative stereo), the IC50 in test [1] and in test [3] was above 10 mg/L in each case.

On to `COc1ccc(-c2oc3cc(OC)c(OC)c(O)c3c(=O)c2OC)cc1OC` [ARTEMETIN], for which the IC50 in test [1] and in test [3] was above 10 mg/L in each case.

`CC1=CC(=O)[C@H]2C(C)(C)CCC[C@]2(C)[C@H]1CC/C(C)=C/C(=O)O` [CALLILONGISIN D]: the values for the IC50 in test [1], in test [2] and in test [3] were above 10 mg/L, above 10 mg/L and 5.09 mg/L (≈ 16 µM), respectively.

In the case of `C[C@H]1[C@H](C)CC[C@]2(C(=O)O)CC[C@]3(C)C(=CC[C@@H]4[C@@]5(C)CC[C@H](O)C(C)(C)[C@@H]5CC[C@]43C)[C@H]12` [URSOLIC ACID], the IC50 was 5.21 mg/L (≈ 11.4 µM) in test [1], above 10 mg/L in test [2] and 2.79 mg/L (≈ 6.11 µM) in test [3].
